Experimental data as given in ChEMBL document CHEMBL2434951, “Synthesis and antimicrobial activity of polyhalobenzonitrile quinazolin-4(3H)-one derivatives” (2013).
Converted amounts (≈) assume the structure as drawn. The source made the active and inactive calls. The calls are words filed in the database; no cut-off is given here.

What was measured:
Assay type in all cases: functional
[1] = system: Staphylococcus aureus; assay: Antibacterial activity against Staphylococcus aureus ATCC 6538 assessed as growth inhibition after 24 hrs by liquid dilution method
Procedure, shortened: (§1)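 Liquid (tube) dilution. Compounds and positive controls in DMSO at 11 concentrations from 0.98 upward. Each tube held 1 mL compound solution plus bacterial or fungal inoculum and sterile water. Incubated 24 h, then checked for turbidity; MIC is the lowest concentration without growth. Chlorothalonil, norfloxacin and fluconazole as standards.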

[2] = system: Escherichia coli; assay: Antibacterial activity against Escherichia coli ATCC 8099 assessed as growth inhibition at 1000 ug/mL after 24 hrs by disk diffusion assay; details: for zone of inhibition at 1000 µg/mL: ATCC 8099, 24 h, read-out: DIZ
Procedure, shortened: (§2)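 Disk diffusion on nutrient agar, inoculum spread evenly. Disks of 6 mm Whatman No. 1 paper, dry-heat sterilized at 121 °C for 1 h, soaked in test compound at 1000 (micro)g/mL. Norfloxacin and chlorothalonil disks as positive controls, DMSO disks as negative control. Plates incubated 24 h at 37 °C. Inhibition zone diameter measured in mm.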

[3] = system: Bacillus cereus; assay: Antibacterial activity against Bacillus cereus ATCC 14579 assessed as growth inhibition at 1000 ug/mL after 24 hrs by disk diffusion assay; details: ATCC 14579, 24 h, read-out: DIZ; procedure, shortened: as §2
[4] = system: Escherichia coli; assay: Antibacterial activity against Escherichia coli ATCC 8099 assessed as growth inhibition after 24 hrs by liquid dilution method; procedure, shortened: as §1
[5] = system: Bacillus cereus; assay: Antibacterial activity against Bacillus cereus ATCC 14579 assessed as growth inhibition after 24 hrs by liquid dilution method; procedure, shortened: as §1
[6] = system: Pseudomonas aeruginosa; assay: Antibacterial activity against Pseudomonas aeruginosa ATCC 15442 assessed as growth inhibition after 24 hrs by liquid dilution method; procedure, shortened: as §1
[7] = system: Pseudomonas aeruginosa; assay: Antibacterial activity against Pseudomonas aeruginosa ATCC 15442 assessed as growth inhibition at 1000 ug/mL after 24 hrs by disk diffusion assay; details: ATCC 15442, 24 h, read-out: DIZ; procedure, shortened: as §2
[8] = system: Candida albicans; assay: Antifungal activity against Candida albicans ATCC 10231 assessed as growth inhibition at 1000 ug/mL after 24 hrs by disk diffusion assay; details: for zone of inhibition at 1000 µg/mL: ATCC 10231, 24 h, read-out: DIZ; procedure, shortened: as §2
[9] = system: Staphylococcus aureus; assay: Antibacterial activity against Staphylococcus aureus ATCC 6538 assessed as growth inhibition at 1000 ug/mL after 24 hrs by disk diffusion assay; details: for zone of inhibition at 1000 µg/mL: ATCC 6538, 24 h, read-out: DIZ; procedure, shortened: as §2
[10] = system: Staphylococcus aureus; assay: Bactericidal activity against Staphylococcus aureus ATCC 6538 after 18 to 24 hrs; details: read-out: MBC99.9
Procedure, shortened: (§3)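 After the liquid dilution MIC tubes, 0.1 mL from each tube spread on agar plates. Colonies counted after 18–24 h incubation at 35 °C. MBC taken as the lowest drug concentration killing 99.9% of the inoculum.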

[11] = system: Bacillus cereus; assay: Bactericidal activity against Bacillus cereus ATCC 14579 after 18 to 24 hrs; details: read-out: MBC99.9; procedure, shortened: as §3
[12] = system: Candida albicans; assay: Fungicidal activity against Candida albicans ATCC 10231 after 18 to 24 hrs; details: read-out: MFC99.9; procedure, shortened: as §3
[13] = system: Candida albicans; assay: Antifungal activity against Candida albicans ATCC 10231 assessed as growth inhibition after 24 hrs by liquid dilution method; details: ATCC 10231, 24 h; procedure, shortened: as §1

SMILES	MIC ([1]; ATCC 6538, 24 h) [µg/mL]	zone of inhibition at 1000 µg/mL [2] [mm]	zone of inhibition at 1000 µg/mL [3] [mm]	MIC ([4]; ATCC 8099, 24 h) [µg/mL]	MIC ([5]; ATCC 14579, 24 h) [µg/mL]	MIC [6]	zone of inhibition at 1000 µg/mL [7] [mm]	zone of inhibition at 1000 µg/mL [8] [mm]	zone of inhibition at 1000 µg/mL [9] [mm]	MIC ([6]; ATCC 15442, 24 h) [µg/mL]	MBC [10] [µg/mL]	MBC [11] [µg/mL]	MFC [12] [µg/mL]	MIC [13] [µg/mL]	diameter of the inhibition zone (DIZ) [8]	diameter of the inhibition zone (DIZ) [2]	diameter of the inhibition zone (DIZ) [9]	MIC [1]	MIC [4]	MIC [5]
Cc1ccc(Nc2ccc(Nc3c(Cl)c(Cl)c(C#N)c(Cl)c3C#N)c3nc[nH]c(=O)c23)cc1C	15.6 (≈ 30.6 µM)	10.8	11	83.3 (≈ 163 µM)	0.8 (≈ 1.57 µM)	inactive	9.4	10	8.5											
Cc1ccc(N)c(Nc2ccc([N+](=O)[O-])c3nc[nH]c(=O)c23)c1	10.4 (≈ 33.4 µM)	14.7	15	20.8 (≈ 66.8 µM)	20.8 (≈ 66.8 µM)		16.8	13.5	5.3	20.8 (≈ 66.8 µM)										
N#Cc1c(Cl)c(Cl)c(Nc2ccc(Nc3cccc(Cl)c3)c3c(=O)[nH]cnc23)c(C#N)c1Cl	0.7 (≈ 1.36 µM)	9	9	7.8 (≈ 15.1 µM)	0.5 (≈ 0.969 µM)		8.7	9	8.5	20.8 (≈ 40.3 µM)	31.3 (≈ 60.6 µM)	41.7 (≈ 80.8 µM)	31.3 (≈ 60.6 µM)	1.7 (≈ 3.29 µM)						
N#Cc1c(Cl)c(Cl)c(Nc2ccc(N3CCCCC3)c3c(=O)[nH]cnc23)c(C#N)c1Cl	0.7 (≈ 1.48 µM)	9	15	1 (≈ 2.11 µM)	0.5 (≈ 1.06 µM)		8.7		9.7	1.3 (≈ 2.74 µM)	4.6 (≈ 9.71 µM)	6.5 (≈ 13.7 µM)	41.7 (≈ 88 µM)	2.6 (≈ 5.49 µM)	inactive					
Cc1ccccc1Nc1ccc(N)c2nc[nH]c(=O)c12	250 (≈ 939 µM)	9	6	250 (≈ 939 µM)	167 (≈ 626 µM)		8.5	10	8	417 (≈ 1560 µM)										
Nc1ccc(Nc2ccccc2)c2c(=O)[nH]cnc12	208 (≈ 824 µM)		9.5	208 (≈ 826 µM)	125 (≈ 495 µM)		7			250 (≈ 991 µM)					inactive	inactive	inactive			
Cc1ccccc1Nc1ccc(Nc2c(Cl)c(Cl)c(C#N)c(Cl)c2C#N)c2nc[nH]c(=O)c12	52.1 (≈ 105 µM)	12.5	10.5	125 (≈ 252 µM)	0.5 (≈ 1.01 µM)		9		10	83.4 (≈ 168 µM)					inactive					
N#Cc1c(Cl)c(Cl)c(Nc2ccc(Nc3ccccc3)c3c(=O)[nH]cnc23)c(C#N)c1Cl	125 (≈ 259 µM)	11	11.7	250 (≈ 519 µM)	0.5 (≈ 1.04 µM)		11.3	10.3	10	83.4 (≈ 173 µM)										
Cc1cc(C)cc(Nc2ccc(Nc3c(Cl)c(Cl)c(C#N)c(Cl)c3C#N)c3nc[nH]c(=O)c23)c1	0.8 (≈ 1.57 µM)	11.5	10.3	7.8 (≈ 15.3 µM)	0.7 (≈ 1.37 µM)		10	7	10	20.8 (≈ 40.8 µM)	31.3 (≈ 61.4 µM)	31.3 (≈ 61.4 µM)	52.1 (≈ 102 µM)	5.2 (≈ 10.2 µM)						
Cc1cccc(Nc2ccc(Nc3c(Cl)c(F)c(C#N)c(F)c3C#N)c3nc[nH]c(=O)c23)c1	500 (≈ 1080 µM)	9.3	10	500 (≈ 1080 µM)	292 (≈ 630 µM)		10	9.5	9.8	417 (≈ 900 µM)										
OC(Cn1cncn1)(Cn1cncn1)c1ccc(F)cc1F [FLUCONAZOLE]													15.6 (≈ 50.9 µM)	2 (≈ 6.53 µM)						
N#Cc1c(Cl)c(Cl)c(Nc2ccc(Nc3ccc(Cl)cc3)c3c(=O)[nH]cnc23)c(C#N)c1Cl	4.7 (≈ 9.11 µM)	9	9	333 (≈ 646 µM)	83.3 (≈ 161 µM)		9.5	9.5	8.8	417 (≈ 807 µM)										
N#Cc1c(Cl)c(Cl)c(Cl)c(C#N)c1Cl [CHLOROTHALONIL]	1.3 (≈ 4.89 µM)	18.5	15.5	0.5 (≈ 1.88 µM)	0.7 (≈ 2.63 µM)		15.8	17	14	1.7 (≈ 6.39 µM)	2 (≈ 7.52 µM)	1.7 (≈ 6.39 µM)	7.8 (≈ 29.3 µM)	0.7 (≈ 2.63 µM)						
CCn1cc(C(=O)O)c(=O)c2cc(F)c(N3CCNCC3)cc21 [NORFLOXACIN]	1.2 (≈ 3.76 µM)	20	18.6	0.5 (≈ 1.57 µM)	0.6 (≈ 1.88 µM)		16.8	21.8	17	0.7 (≈ 2.19 µM)	5.2 (≈ 16.3 µM)	6.5 (≈ 20.4 µM)								
Cc1cccc(Nc2ccc(Nc3c(Cl)c(Cl)c(C#N)c(Cl)c3C#N)c3nc[nH]c(=O)c23)c1	5.2 (≈ 10.5 µM)	10.3	11	104 (≈ 210 µM)	1 (≈ 2.02 µM)	inactive	10	10	9.7											
Cc1ccc(Nc2c(Cl)c(Cl)c(C#N)c(Cl)c2C#N)c(Nc2ccc([N+](=O)[O-])c3nc[nH]c(=O)c23)c1	500 (≈ 925 µM)	9	10.7	417 (≈ 771 µM)	52.1 (≈ 96.3 µM)		9.5	7.5	9.3	417 (≈ 771 µM)										
Nc1ccc(Nc2cccc(Cl)c2)c2c(=O)[nH]cnc12		6	6			inactive	6.5		6.5						inactive			inactive	inactive	inactive
Cc1ccc(Nc2ccc(Nc3c(Cl)c(Cl)c(C#N)c(Cl)c3C#N)c3nc[nH]c(=O)c23)cc1	10.4 (≈ 21 µM)	10.5	11	104 (≈ 210 µM)	0.7 (≈ 1.41 µM)		12	9.5	9.3	52.1 (≈ 105 µM)										
N#Cc1c(F)c(Cl)c(Nc2ccc(Nc3ccc(Cl)cc3)c3c(=O)[nH]cnc23)c(C#N)c1F	20.8 (≈ 43 µM)	9	10.4	208 (≈ 431 µM)	41.7 (≈ 86.3 µM)		12	8.5	9.7	500 (≈ 1030 µM)										
